# Experimental data from ChEMBL document CHEMBL1123202, “Imidazo[4,5-c]pyridines (3-deazapurines) and their nucleosides as immunosuppressive and antiinflammatory agents” (1986).
# Calls of active or inactive are those of the source. The rule behind the calls is not given here.
# Columns and labels:
# EL4 [1] = experiment: Inhibition of lymphocyte-mediated cytolysis at a concentration of 100 uM in [51Cr]- labelled EL4 leukemia cells; format: functional; settings: Mus musculus
# D98 (Homo sapiens) = experiment: Compound was tested for inhibition of human sternal marrow cell (D98) growth at a concentration of 100 uM
# Mus musculus = species: Mus musculus; experiment: Compound was tested for inhibition of mouse connective tissue cell (L) growth at a concentration of 100 uM; format: functional; settings: for inhibition at 100 µM: Mus musculus
# How it was run: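 D-98 (human sternal marrow) and L (mouse connective tissue) cells were cultured with compound at 100 µM, and growth inhibition was reported as %. Procedure per earlier publication.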
# Rattus norvegicus [2] = experiment: Dose required to produce an acute inflammatory response of the algal poly saccharide carrageenan into the pleural cavity of rat; IA is Inactive at 9 mg/kg; format: functional, organism-based; parameters: dose 9 mg/kg
# Rattus norvegicus [3] = species: Rattus norvegicus; experiment: Dose required to produce an acute inflammatory response of the algal poly saccharide carrageenan into the pleural cavity of rat.; format: functional
# EL4 [4] = experiment: Compound was tested for inhibition of lymphocyte-mediated cytolysis at a concentration of 26 uM in [51Cr]- labeled EL4 leukemia cells; format: functional; settings: Mus musculus
# EL4 [5] = experiment: Compound was tested for inhibition of lymphocyte-mediated cytolysis at a concentration of 50 uM in [51Cr]- labeled EL4 leukemia cells; format: functional; settings: Mus musculus
# Rattus norvegicus [6] = experiment: Dose required to produce an acute inflammatory response of the algal poly saccharide carrageenan into the pleural cavity of rat; IA is Inactive at 6 mg/kg; format: functional, organism-based; parameters: dose 6 mg/kg
Compound,inhibition at 100 µM (EL4 [1]) [%],inhibition (D98 (Homo sapiens)) [%],inhibition at 100 µM (Mus musculus) [%],ED50 (Rattus norvegicus [2]),ED50 (Rattus norvegicus [3]) [mg/kg],inhibition at 26 µM (EL4 [4]) [%],inhibition at 50 µM (EL4 [5]) [%],ED50 (Rattus norvegicus [6]),Inhibition (Mus musculus) [%]
CSc1nccc2c1ncn2C1O[C@H](CO)[C@@H](O)[C@H]1O (some centres not stated),< 5,24,40,inactive,,,,,
Nc1nccc2c1ncn2[C@H]1C[C@H](O)[C@@H](CO)O1,89,18,0,,10,,,,
Nc1nccc2c1ncn2[C@@H]1O[C@H](CO)[C@@H](O)[C@H]1O,80,56,49,,3,,,,
OC[C@H]1O[C@@H](n2cnc3c(NCc4ccccc4)nccc32)C[C@@H]1O,8,18,37,,> 9,,,,
CSc1[nH]ccc2ncnc1-2,< 5,4,11,,9,,,,
OC[C@H]1O[C@@H](n2cnc3c(S)nccc32)C[C@@H]1O,< 5,10,8,inactive,,,,,
OCCNc1[nH]ccc2ncnc1-2,< 5,3,16,,> 9,,,,
Nc1[nH]ccc2ncnc1-2,< 5,60,24,,8,,,,
CCCCCCNc1[nH]ccc2ncnc1-2,100,53,82,,> 9,0,45,,
CNc1nccc2c1ncn2C1O[C@H](CO)[C@@H](O)[C@H]1O (some centres not stated),11,8,21,,,,,inactive,
OC[C@H]1O[C@@H](n2cnc3cnccc32)[C@H](O)[C@@H]1O (stereo in doubt; 17) [listing 1 of 2 here],,1,,inactive,,,,,
OC[C@H]1O[C@@H](n2cnc3c(Cl)nccc32)C[C@@H]1O,< 5,5,25,inactive,,,,,
[N-]=[N+]=Nc1nccc2c1ncn2C1O[C@H](CO)[C@@H](O)[C@H]1O (some centres not stated),< 5,4,8,,> 9,,,,
OC[C@H]1OC(n2cnc3c(SCc4ccccc4)nccc32)[C@H](O)[C@@H]1O (some centres not stated),30,30,43,,9,,,,
Sc1[nH]ccc2ncnc1-2,< 5,26,38,,8,,,,
OC[C@H]1O[C@@H](n2cnc3cnccc32)C[C@@H]1O,< 5,6,0,,> 9,,,,
OC[C@H]1O[C@@H](n2cnc3c(SCc4ccccc4)nccc32)C[C@@H]1O,11,18,19,inactive,,,,,
[N-]=[N+]=Nc1nccc2ncn([C@H]3C[C@H](O)[C@@H](CO)O3)c12,< 5,14,2,,> 9,,,,
CN(C)c1nccc2c1ncn2C1O[C@H](CO)[C@@H](O)[C@H]1O (some centres not stated),10,0,14,,> 9,,,,
OC[C@H]1OC(n2cnc3c(NCc4ccccc4)nccc32)[C@H](O)[C@@H]1O (some centres not stated),5,32,38,,> 9,,,,
CCNc1[nH]ccc2ncnc1-2,< 5,3,11,,,,,inactive,
OC[C@H]1O[C@@H](n2cnc3cnccc32)[C@H](O)[C@@H]1O (stereo in doubt; 16) [listing 1 of 2 here],,13,,inactive,,,,,
[N-]=[N+]=Nc1[nH]ccc2ncnc1-2,< 5,20,20,inactive,,,,,

Compound,inhibition at 100 µM (EL4 [1]) [%],inhibition (D98 (Homo sapiens)) [%],inhibition at 100 µM (Mus musculus) [%],ED50 (Rattus norvegicus [2]),ED50 (Rattus norvegicus [3]) [mg/kg],inhibition at 26 µM (EL4 [4]) [%],inhibition at 50 µM (EL4 [5]) [%],ED50 (Rattus norvegicus [6]),Inhibition (Mus musculus) [%]
[N-]=[N+]=Nc1nccc2c1ncn2[C@H]1C[C@H](O)[C@@H](CO)O1,13,4,12,inactive,,,,,
CNc1[nH]ccc2ncnc1-2,< 5,18,6,,,,,inactive,
OC[C@H]1OC(n2cnc3c(Cl)nccc32)[C@H](O)[C@@H]1O (some centres not stated),< 5,76,27,inactive,,,,,
Clc1[nH]ccc2ncnc1-2,< 5,6,29,,> 9,,,,
CN(C)c1nccc2c1ncn2[C@H]1C[C@H](O)[C@@H](CO)O1,< 5,0,6,,> 9,,,,
OC[C@H]1OC(n2cnc3c(S)nccc32)[C@H](O)[C@@H]1O (some centres not stated),< 5,6,3,,9,,,,
OCCNc1nccc2c1ncn2C1O[C@H](CO)[C@@H](O)[C@H]1O (some centres not stated),6,0,3,,,,,inactive,
c1ccc(CNc2[nH]ccc3ncnc2-3)cc1,57,75,68,,9,,,,
OC[C@H]1OC(n2cnc3c(Nc4ccccc4)nccc32)[C@H](O)[C@@H]1O (some centres not stated),10,4,18,,> 9,,,,
OC[C@H]1O[C@@H](n2cnc3cnccc32)[C@H](O)[C@@H]1O (stereo in doubt; 16) [listing 2 of 2 here],< 5,,,,,,,,8
c1ccc(Nc2[nH]ccc3ncnc2-3)cc1,26,12,34,inactive,,,,,
[O-][n+]1ccc2c(c1)ncn2[C@H]1C[C@H](O)[C@@H](CO)O1,< 5,0,13,inactive,,,,,
CSc1nccc2c1ncn2[C@H]1C[C@H](O)[C@@H](CO)O1,< 5,36,30,,> 9,,,,
c1ccc(CSc2[nH]ccc3ncnc2-3)cc1,20,26,54,,> 9,,,,
CC1OC(n2cnc3c(N)nccc32)CC1O (configuration not stated),25,3,12,inactive,,,,,
c1cc2[nH]cnc2cn1,< 5,0,12,,> 9,,,,
C[C@H]1OC(n2cnc3c(N)nccc32)[C@H](O)[C@@H]1O (some centres not stated),32,18,4,inactive,,,,,
CCCCCCNc1nccc2c1ncn2C1O[C@H](CO)[C@@H](O)[C@H]1O (some centres not stated),14,8,41,,,,,inactive,
[O-][n+]1ccc2[nH]cnc2c1,5,3,1,,> 9,,,,
OC[C@H]1O[C@@H](n2cnc3cnccc32)[C@H](O)[C@@H]1O (stereo in doubt; 17) [listing 2 of 2 here],,,,,,,,,3
CCNc1nccc2c1ncn2C1O[C@H](CO)[C@@H](O)[C@H]1O (some centres not stated),8,4,20,,,,,inactive,
CN(C)c1[nH]ccc2ncnc1-2,25,8,21,,9,,,,
[O-][n+]1ccc2c(c1)ncn2C1O[C@H](CO)[C@@H](O)[C@H]1O (some centres not stated),< 5,5,3,inactive,,,,,
